Measured values collected from several papers.
Protocols differ between the studies behind these lines.
Target: Mitogen-activated protein kinase kinase kinase kinase 1 (MAP4K1, Homo sapiens, UniProt Q92918)

Nc1ncc2c(n1)-c1c([nH]c3ccc(C#CC4CC4)cc13)CCCC2  remaining binding (binding, competition with immobilised ligand; 1 µM): 100%
c1cnn2ncc(-c3ccnc(N4CCC45COC5)n3)c2c1  remaining binding (binding; 1 µM): 100%
Cc1c(NC(=O)c2cc(C(N)=O)nc3cc(F)ccc23)c(C(F)(F)F)nn1Cc1ccc(C#N)cc1  remaining binding (cell-free assay, competition with immobilised ligand; 1 µM): 100%
O=C(NCCCN1CCOCC1)c1ccc(Nc2nccc(-c3cc4ccccc4s3)n2)cc1  remaining binding (binding, competition with immobilised ligand; 1 µM): 85%
CN(CCCC(F)(F)F)c1nccc(-c2cnn3ncccc23)n1  remaining binding (binding; 1 µM): 95%
C[C@H](c1ccnc(Nc2nc3ccc(-c4cc(N(C)C)ncn4)cc3[nH]2)c1)N1CCN(C(=O)CC(F)(F)F)CC1  remaining binding (cell-free assay, competition with immobilised ligand; 0.1 µM): 51%
CN(C)c1nccc(-c2cnn3ncccc23)n1  remaining binding (binding; 1 µM): 100%
COc1ncc2cc3ccccc3nc2c1C#N  remaining binding (cell-free assay, competition with immobilised ligand; 5 µM): 89%
CS(=O)(=O)c1cc(C2(NC(=O)c3cncc4c3cnn4-c3ccc(F)cc3)CC2)ccn1  remaining binding (cell-free assay, competition with immobilised ligand; 1 µM): 89%
C[C@@H](c1ccc(-n2cnc3c(N)ncnc32)cc1)N1CCc2nn(C)c(Cc3ccccc3)c2C1=O  remaining binding (binding, competition with immobilised ligand; 0.1 µM): 100%
O=C(Nc1c[nH]nc1C(=O)NC1CCNCC1)c1cc(F)cc(F)c1  remaining binding (binding, competition with immobilised ligand; 1 µM): 100%
O=C(c1ccc(Nc2nccc(-c3cc4ccccc4s3)n2)cc1)N1CCC(N2CCCC2)CC1  remaining binding (binding, competition with immobilised ligand; 1 µM): 84%
COc1cnc(Nc2cccc(S(N)(=O)=O)c2)nc1N1CCN(c2ccccc2)CC1  remaining binding (binding, competition with immobilised ligand; 1 µM): 88%
C=CC(=O)N1CCC(C(=O)NCC(=O)N2CCN(c3nc(-c4cnc(N)nc4C(F)F)nc(N4CCOCC4)n3)CC2)CC1  remaining binding (binding, competition with immobilised ligand; 1 µM): 100%
O=C(c1ccc(Nc2ncc(Cl)c(-c3ccc(Cl)s3)n2)cc1)N1CCC(N2CCCC2)CC1  remaining binding (binding, competition with immobilised ligand; 1 µM): 12%
C[C@@H]1CCN(c2nccc(-c3cnn4ncccc34)n2)C1  remaining binding (binding; 1 µM): 100%
CO[C@H]1CC[C@H](CNc2ccc(S(=O)(=O)NC(=O)c3ccc(N4CCN(CC5=C(c6ccc(Cl)cc6)CC(C)(C)CC5)CC4)cc3Oc3cnc4[nH]ccc4c3)cc2[N+](=O)[O-])CC1  remaining binding (cell-free assay, competition with immobilised ligand; 1 µM): 69%
CN(C)c1nccc(-c2cnc3ncccn23)n1  remaining binding (binding; 1 µM): 100%
CN(C(=O)c1ccccc1)c1cc(N(C)c2ccc3c(c2)CCc2ccc(C(=O)NCCN4CCOCC4)cc2C3=O)ccc1F  remaining binding (cell-free assay, competition with immobilised ligand; 1 µM): 99%
N[C@@H]1CCN(c2nccc(-c3cnn4ncccc34)n2)C1  remaining binding (binding; 1 µM): 100%
Cc1cc(-n2nc(Cc3cc(F)cc(C(F)(F)F)c3)nc2C)ccc1C(N)=O  remaining binding (cell-free assay, competition with immobilised ligand; 1 µM): 100%
c1cncc(-c2cccc(Nc3nccc(NC4CCCCC4)n3)c2)c1  remaining binding (binding, competition with immobilised ligand; 10 µM): 39%
